Measured values from PMC4863959 (Dalton transactions (Cambridge, England : 2003), 2016).

Tests used:
bovine Capthesin B = details: read-out: bovine Cathepsin B IC50; cited from earlier work
plasmid (pBR322) DNA = experiment: Electrophoresis mobility shift assay with plasmid DNA; type: binding
[1] = system: human breast adenocarcinoma cell line MCF7; experiment: Cytotoxicity, MTT assay, MCF-7 cells; type: cell-based; details: read-out: IC50 MCF-7, 24h incubation
Outline: (§1)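 Cells were kindly donated by a university culture unit. They were grown in DMEM with 10% FBS and 1% penicillin/streptomycin/amphotericin B at 37°C and 5% CO2. Monolayers (~5×10^4) were grown 72 h, then exposed 24 h to test compound (0–100 μM; diluted from fresh DMSO stock; final DMSO ≤0.6% v/v). MTT was added for 3.5 h, formazan dissolved in DMSO, and A570 read (690 nm background). IC50 is mean ±SE of three experiments, triplicate microcultures.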

[2] = system: human colon adenocarcinoma cell line HT-29; experiment: Cytotoxicity, MTT assay, HT-29 cells; type: cell-based; details: read-out: IC50 HT-29, 24h incubation
Outline: as §1

MDA-MB-231 cells = experiment: ApoTox-Glo Triplex assay; type: cell-based, human; details: 10.7 μM, 24 h
[3] = system: non-tumorigenic human embryonic kidney cells HEK-293T; experiment: Cytotoxicity, XTT assay, HEK-293T cells; type: cell-based; details: read-out: IC50 HEK-239T, 24h incubation
Outline: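 Cells were maintained in DMEM with 100 U/mL penicillin, 100 μg/mL streptomycin and 10% FBS, humidified, 37°C, 5% CO2/[…]. Seeding was 5×10^3 cells/well in phenol red-free, antibiotic-free DMEM with 10% FBS and 2 mM L-glutamine, grown 24 h. Test compound (final 0.1–50 μM) was given for 24 h or 48 h. XTT (final 0.3 mg/mL) ran 4 h, read at 450 nm. Survival was taken as treated/untreated absorbance. IC50 is mean ±SE of three experiments, triplicate microcultures.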

[4] = system: human cervical carcinoma cell line HeLa; experiment: Cytotoxicity, MTT assay, HeLa cells; type: cell-based; details: read-out: IC50 HeLa, 24h incubation, 1% DMSO stock diluted with medium
Outline: as §1

[5] = Stability in solution by 1H-NMR spectroscopy; type: physicochemical; details: D2O, PBS-D2O or neat DMSO-d6
[6] = molecular target: Human serum albumin (HSA) (Homo sapiens, UniProt P02768); experiment: HSA tryptophan fluorescence quenching; type: binding; details: HSA 10 μM, complex 10–100 μM
Human serum albumin (HSA), sequence (P02768 25-609): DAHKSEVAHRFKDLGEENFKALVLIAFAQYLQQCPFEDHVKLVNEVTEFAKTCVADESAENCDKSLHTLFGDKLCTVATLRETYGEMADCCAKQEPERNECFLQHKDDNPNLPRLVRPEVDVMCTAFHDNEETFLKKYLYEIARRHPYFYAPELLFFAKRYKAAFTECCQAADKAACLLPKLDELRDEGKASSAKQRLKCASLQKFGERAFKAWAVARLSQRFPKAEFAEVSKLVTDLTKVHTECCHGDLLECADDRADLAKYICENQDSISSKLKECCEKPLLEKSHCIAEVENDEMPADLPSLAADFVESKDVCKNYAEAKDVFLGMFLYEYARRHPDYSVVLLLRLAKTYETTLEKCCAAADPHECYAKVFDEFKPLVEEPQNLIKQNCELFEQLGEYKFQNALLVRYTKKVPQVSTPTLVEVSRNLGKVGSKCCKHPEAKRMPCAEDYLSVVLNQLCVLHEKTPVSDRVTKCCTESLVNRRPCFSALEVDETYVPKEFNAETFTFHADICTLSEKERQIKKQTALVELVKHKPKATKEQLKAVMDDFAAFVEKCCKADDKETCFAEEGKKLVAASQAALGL
Outline: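 HSA (10 μM) in phosphate buffer (pH 7.4) received ten successive additions from an 8 mM DMSO stock of test compound, giving final 10–100 μM. Trp emission was recorded at room temperature, 300–450 nm, excitation 295 nm, 240 s after each addition. Compound, buffer and DMSO fluorescence were negligible. Data were fitted to F0/F = 1 + KSV[Q].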

[7] = system: human breast adenocarcinoma MDA-MB 231 cell line; experiment: Cytotoxicity, XTT assay, MDA-MB-231 cells; type: cell-based; details: read-out: IC50 MDA-MB-231, 24h incubation
Outline: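 Cells kept adherent in DMEM with penicillin/streptomycin and 10% FBS (37°C, 5% CO2/[…]). Seeded at 5×10^3 cells/well in phenol red-free, antibiotic-free DMEM with 10% FBS and 2 mM L-glutamine, and grown 24 h. Test compound added at 0.1–50 μM final for 24 h. XTT added at 0.3 mg/mL final for 4 h, then A450 read. Survival is the treated/untreated absorbance ratio. IC50 given as mean (±SE) of three independent experiments, triplicate microcultures per concentration.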

Cc1ccc(C(C)C)cc1.[Cl][Ru]([Cl])[PH]12CN3CN(CN(C3)C1)C2 [RAPTA-C]
IC50 (bovine Capthesin B): 2.5 µM

N.N.[Cl][Pt][Cl] [cisplatin, cis-diamminedichloroplatinum (II), reference compound]
effect on electrophoretic mobility of plasmid DNA (plasmid (pBR322) DNA; 37°C, 20 h, Tris/HCl buffer, drug/DNA ratio up to 2.0): both increase and decrease the mobility of the OC and the CCC forms

Cc1ccccc1.[Cl][Ru]([Cl])[PH]12CN3CN(CN(C3)C1)C2 [RAPTA-T]
IC50 (bovine Capthesin B): 1.5 µM

G1-[[NCPh(o-N)Ru(η^6-p-cymene)Cl]Cl]4 [Compound 17]
IC50 [1]: 6.9 ± 0.5 µM | IC50 [2]: 5.6 ± 0.1 µM | necrotic cells (MDA-MB-231 cells): 27% | reduction of MDA-MB-231 viability (MDA-MB-231 cells): ca. 58% | treated cells remaining viable (MDA-MB-231 cells): 42% | apoptotic cells (MDA-MB-231 cells; caspase-3/-7 activity): 16% | IC50 [3]: 10.7 µM | IC50 [4]: 8.1 ± 0.4 µM | stability by 1H-NMR over 72 hours [5]: did not observe changes | shape of Stern-Volmer plot F0/F versus [Q] [6]: positive deviation | IC50 [7]: 6.1 ± 1 µM | interaction with plasmid DNA at acidic, neutral and basic pH (plasmid (pBR322) DNA; metal/DNAbp ratio 2.0, pH 6, 7 and 8): do not interact with plasmid (pBR322) DNA
